# Reference: ChEMBL document CHEMBL5137074 (J Med Chem, 2022)
# Tests used:
# Cytochrome P450 2D6 = Cytochrome P450 2D6 (Homo sapiens, UniProt P10635); assay: Inhibition of CYP2D6 (unknown origin)
# Cytochrome P450 2C9 = Cytochrome P450 2C9 (Homo sapiens, UniProt P11712); assay: Inhibition of CYP2C9 (unknown origin)
# [1] = Apparent permeability across apical to basolateral side in human Caco-2 cells
# Cytochrome P450 3A4 [2] = target: T1, Cytochrome P450 3A4 (Homo sapiens, UniProt P08684); assay: Inhibition of CYP3A4 (unknown origin)
# T1 sequence (P08684 whole entry): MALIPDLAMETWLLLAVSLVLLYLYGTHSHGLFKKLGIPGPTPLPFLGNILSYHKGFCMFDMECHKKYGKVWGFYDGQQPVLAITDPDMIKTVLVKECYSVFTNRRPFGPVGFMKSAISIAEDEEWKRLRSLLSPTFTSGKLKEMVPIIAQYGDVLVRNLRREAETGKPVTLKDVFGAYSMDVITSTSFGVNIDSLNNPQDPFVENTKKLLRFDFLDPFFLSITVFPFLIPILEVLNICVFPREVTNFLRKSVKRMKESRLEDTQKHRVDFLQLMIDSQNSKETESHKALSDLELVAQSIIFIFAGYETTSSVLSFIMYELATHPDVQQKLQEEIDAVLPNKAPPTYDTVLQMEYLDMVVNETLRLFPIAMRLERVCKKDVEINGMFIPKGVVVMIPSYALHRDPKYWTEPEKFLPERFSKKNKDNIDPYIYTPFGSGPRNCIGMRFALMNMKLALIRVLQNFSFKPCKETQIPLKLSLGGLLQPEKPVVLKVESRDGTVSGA
# [3] = Plasma protein binding in rat at 1 uM
# [4] = Metabolic stability in human hepatocytes assessed as intrinsic clearance measured per 10^6 cells
# [5] = Oral bioavailability in CD-1 mouse at 2.5 to 5 mg/kg measured upto 24 hrs by HPLC-LCMS analysis; assay type: ADME, organism-based; settings: in vivo, dose 2.5-5 mg/kg
# Procedure, shortened: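 Female CD1 mice (20–30 g) dosed IV at 1 mg/kg as a solution. Oral dosing at 2.5 or 5 mg/kg as a suspension in 0.5% methyl cellulose. […] Non-compartmental analysis.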
# [6] = Plasma protein binding in human at 1 uM; assay type: ADME, cell-free
# Procedure, shortened: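 Plasma protein binding measured at 1 μM compound in human plasma, with rat plasma run alongside.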
# [7] = Oral bioavailability in Beagle dog at 1 mg/kg measured upto 24 hrs by reversed phase LCMS analysis; assay type: ADME, organism-based, Canis lupus familiaris; settings: in vivo
# [8] = Oral bioavailability in Cynomolgous monkey at 1 mg/kg measured upto 24 hrs by reversed phase LCMS analysis; assay type: ADME, organism-based, Macaca fascicularis; settings: cynomolgus monkey, in vivo
# Cytochrome P450 3A4 [9] = target: T1, Cytochrome P450 3A4; assay: Induction of CYP3A4 in human hepatocytes at 3 uM relative to rifampicin; assay type: ADME, cell-based, Hepatocyte
# Procedure, shortened: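 Single-donor human hepatocytes exposed at 3 μM. CYP3A4 induction expressed as % of the 10 μM rifampicin positive control.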
# [10] = rat, in vivo, iv, 1 mg/kg, 24 h
# [11] = rat, in vivo, po, 5 mg/kg, 24 h
# Wee1-like protein kinase = Wee1-like protein kinase (Homo sapiens, UniProt P30291); assay: Inhibition of WEE1 (unknown origin)
# Chain of Wee1-like protein kinase (P30291 whole entry, the tested form may be a part): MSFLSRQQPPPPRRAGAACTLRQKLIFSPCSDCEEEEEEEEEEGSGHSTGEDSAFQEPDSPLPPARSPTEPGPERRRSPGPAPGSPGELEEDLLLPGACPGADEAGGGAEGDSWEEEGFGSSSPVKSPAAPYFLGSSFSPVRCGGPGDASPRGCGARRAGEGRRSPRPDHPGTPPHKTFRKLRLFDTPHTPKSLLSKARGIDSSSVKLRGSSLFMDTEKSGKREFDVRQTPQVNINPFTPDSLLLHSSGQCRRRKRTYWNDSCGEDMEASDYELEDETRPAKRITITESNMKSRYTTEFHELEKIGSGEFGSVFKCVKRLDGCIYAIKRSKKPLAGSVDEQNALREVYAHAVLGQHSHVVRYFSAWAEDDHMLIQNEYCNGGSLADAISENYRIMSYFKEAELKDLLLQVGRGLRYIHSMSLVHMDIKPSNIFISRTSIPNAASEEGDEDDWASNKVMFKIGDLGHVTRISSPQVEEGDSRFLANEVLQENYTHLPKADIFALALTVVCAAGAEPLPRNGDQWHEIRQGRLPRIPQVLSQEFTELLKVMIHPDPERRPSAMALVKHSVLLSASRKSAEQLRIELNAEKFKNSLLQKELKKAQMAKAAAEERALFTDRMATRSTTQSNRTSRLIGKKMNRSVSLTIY
# Ephrin type-B receptor 3 = target: T2, Ephrin type-B receptor 3 (Homo sapiens, UniProt P54753); assay: Inhibition of full length Nano-luc fused EPHB3 in human HEK-293T cells incubated for 2 hrs by cell based NanoBRET target engagement assay
# T2 sequence (P54753 whole entry): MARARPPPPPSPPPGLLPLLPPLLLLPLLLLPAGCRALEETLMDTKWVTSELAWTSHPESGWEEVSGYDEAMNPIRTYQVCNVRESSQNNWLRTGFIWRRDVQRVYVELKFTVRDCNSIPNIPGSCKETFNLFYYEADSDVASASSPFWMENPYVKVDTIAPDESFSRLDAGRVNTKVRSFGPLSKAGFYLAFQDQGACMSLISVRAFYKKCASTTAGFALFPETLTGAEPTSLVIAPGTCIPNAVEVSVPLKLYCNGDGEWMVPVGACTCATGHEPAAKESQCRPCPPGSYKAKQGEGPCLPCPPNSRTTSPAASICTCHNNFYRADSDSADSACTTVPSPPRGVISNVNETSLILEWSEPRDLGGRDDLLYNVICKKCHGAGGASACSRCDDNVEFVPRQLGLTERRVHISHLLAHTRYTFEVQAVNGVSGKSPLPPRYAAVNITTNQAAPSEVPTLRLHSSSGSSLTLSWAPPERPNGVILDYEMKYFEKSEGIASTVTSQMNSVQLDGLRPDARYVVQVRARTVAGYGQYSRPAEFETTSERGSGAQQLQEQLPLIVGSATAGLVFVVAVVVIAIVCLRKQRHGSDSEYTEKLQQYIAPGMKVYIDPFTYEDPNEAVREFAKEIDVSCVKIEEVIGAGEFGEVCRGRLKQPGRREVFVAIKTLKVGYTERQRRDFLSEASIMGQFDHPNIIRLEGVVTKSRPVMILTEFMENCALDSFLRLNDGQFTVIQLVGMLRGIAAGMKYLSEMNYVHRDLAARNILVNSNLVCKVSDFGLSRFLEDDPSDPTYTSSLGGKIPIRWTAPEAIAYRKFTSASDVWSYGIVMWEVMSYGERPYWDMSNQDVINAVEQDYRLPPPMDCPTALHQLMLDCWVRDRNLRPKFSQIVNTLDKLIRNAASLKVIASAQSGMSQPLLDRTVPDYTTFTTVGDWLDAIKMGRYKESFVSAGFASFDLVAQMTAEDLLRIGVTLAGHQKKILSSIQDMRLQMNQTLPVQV
# Procedure, shortened: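 HEK293T cells transiently transfected with the NanoLuc–kinase fusion vector plus carrier DNA and left overnight at 37 °C/5% CO2. Cells were resuspended in phenol red-free Opti-MEM at 17000 cells/well with the tracer. They were then exposed to compound for 2 h at 37 °C, and substrate/inhibitor mix was added. Acceptor (610 nm) and donor (450 nm) emissions were read.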
# [12] = target: T3, Membrane-associated tyrosine- and threonine-specific cdc2-inhibitory kinase (Homo sapiens, UniProt Q99640)
# T3 sequence (Q99640 whole entry): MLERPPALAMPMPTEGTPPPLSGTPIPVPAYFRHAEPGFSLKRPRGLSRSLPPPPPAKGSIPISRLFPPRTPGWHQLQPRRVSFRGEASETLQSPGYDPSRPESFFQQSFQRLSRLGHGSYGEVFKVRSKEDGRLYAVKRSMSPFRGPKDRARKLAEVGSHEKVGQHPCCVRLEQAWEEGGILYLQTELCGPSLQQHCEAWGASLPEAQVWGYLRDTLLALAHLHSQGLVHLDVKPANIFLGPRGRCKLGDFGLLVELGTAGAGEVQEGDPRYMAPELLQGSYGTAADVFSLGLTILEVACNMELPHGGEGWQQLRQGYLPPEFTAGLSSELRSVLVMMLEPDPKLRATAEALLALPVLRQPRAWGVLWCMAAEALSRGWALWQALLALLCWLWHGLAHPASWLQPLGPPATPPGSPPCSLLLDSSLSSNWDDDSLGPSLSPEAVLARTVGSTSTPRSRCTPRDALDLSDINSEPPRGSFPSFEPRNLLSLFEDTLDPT
# [13] = target: Voltage-gated inwardly rectifying potassium channel KCNH2 (Homo sapiens, UniProt Q12809); assay: Inhibition of human ERG by patch-clamp assay; assay type: toxicity
# Chain of Voltage-gated inwardly rectifying potassium channel KCNH2 (Q12809 whole entry): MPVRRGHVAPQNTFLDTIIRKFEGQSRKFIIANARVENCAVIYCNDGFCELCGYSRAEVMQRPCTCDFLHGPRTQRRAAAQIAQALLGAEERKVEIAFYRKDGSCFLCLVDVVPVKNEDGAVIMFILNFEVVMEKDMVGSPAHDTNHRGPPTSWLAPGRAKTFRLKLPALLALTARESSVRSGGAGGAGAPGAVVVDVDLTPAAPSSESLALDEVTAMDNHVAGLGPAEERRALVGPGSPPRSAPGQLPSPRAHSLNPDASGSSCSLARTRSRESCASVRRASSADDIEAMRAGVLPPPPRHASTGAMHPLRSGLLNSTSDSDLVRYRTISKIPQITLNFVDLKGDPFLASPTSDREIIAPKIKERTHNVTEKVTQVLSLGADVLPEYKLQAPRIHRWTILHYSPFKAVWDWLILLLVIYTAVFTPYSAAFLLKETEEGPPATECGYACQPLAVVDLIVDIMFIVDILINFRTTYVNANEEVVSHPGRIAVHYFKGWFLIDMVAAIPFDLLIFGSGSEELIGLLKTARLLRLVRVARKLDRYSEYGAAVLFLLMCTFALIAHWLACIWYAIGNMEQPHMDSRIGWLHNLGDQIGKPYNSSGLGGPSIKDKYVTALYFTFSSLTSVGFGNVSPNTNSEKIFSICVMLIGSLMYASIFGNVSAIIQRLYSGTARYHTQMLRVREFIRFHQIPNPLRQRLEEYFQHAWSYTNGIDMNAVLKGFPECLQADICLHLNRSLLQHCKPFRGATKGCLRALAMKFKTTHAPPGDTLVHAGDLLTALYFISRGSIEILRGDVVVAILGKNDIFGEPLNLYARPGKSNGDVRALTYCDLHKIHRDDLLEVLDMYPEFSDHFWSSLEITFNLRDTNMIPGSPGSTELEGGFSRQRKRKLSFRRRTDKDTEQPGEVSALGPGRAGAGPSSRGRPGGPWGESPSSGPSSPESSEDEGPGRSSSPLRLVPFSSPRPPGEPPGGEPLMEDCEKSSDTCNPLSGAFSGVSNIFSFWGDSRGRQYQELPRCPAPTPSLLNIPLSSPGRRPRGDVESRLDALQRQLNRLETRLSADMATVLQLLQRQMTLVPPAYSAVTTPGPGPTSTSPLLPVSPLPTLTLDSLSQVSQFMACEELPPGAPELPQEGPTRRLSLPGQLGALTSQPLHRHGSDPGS
# OVCAR-3 [14] = assay: Antitumor activity against human OVCAR-3 cells xenografted in SCID/Beige mouse assessed as reduction in tumor growth measured upto 20 days by digital caliper method; assay type: functional, cell-based; settings: dose 15-300 ppm, time <= 21.0 day, DDE = dose-dependent effect, in the assay text read “upto 21 days” for “upto 20 days”
# Procedure, shortened: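 Female SCID-beige mice (5–7 weeks) were implanted in the right flank with 5×10^6 OVCAR3 cells in 1:1 matrigel:media. At 100–150 mm3 they were randomised (n=8/group) and acclimatised to blank chow for 3–5 days. They then received drug-formulated chow at 15, 50 or 300 ppm for 21 days. Tumours were measured by caliper, with volume = 0.52×L×W2. TGI was calculated from group means at day 0 and the last day versus vehicle.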
# [15] = Toxicity in SCID/Beige mouse xenografted with OVCAR-3 cells assessed as change in body weight at 300 ppm measured upto 21 days; assay type: cell-based; settings: in vivo, 504 h, time < 21 day
# Procedure, shortened: (§1)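 OVCAR3 flank xenografts in female SCID-beige mice (n=8) given drug-formulated chow for 21 days after blank-chow acclimatization. Individual body weight change relative to day 0 = (BWlast−BWday0)/BWday0 ×100. Food consumption was also monitored as two-day mean chow intake.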
# [16] = Toxicity in SCID/Beige mouse xenografted with OVCAR-3 cells assessed as reduction in food consumption at 15 to 300 ppm incorporated with chow diet measured upto 21 days; assay type: cell-based; settings: in vivo, po, 504 h, dose 15-300 ppm, time < 21 day
# Procedure, shortened: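 The drug was dissolved in acetone and mixed into rodent meal at 300 ppm, then diluted with untreated feed to lower levels. Xenografted SCID-beige mice were acclimatised to blank chow, then fed 15, 50 or 300 ppm chow for 21 days. The two-day mean chow consumption was compared with mice on blank chow.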
# [17] = Toxicity in SCID/Beige mouse xenografted with OVCAR-3 cells assessed as tolerated dose at 300 ppm measured upto 21 days; assay type: cell-based; settings: in vivo, 504 h, time < 21 day; procedure, shortened: as §1
# [18] = Stability in SCID/Beige mouse plasma assessed as unbound compound at 50 to 300 ppm simulated dose incorporated with chow diet measured on 22 day; assay type: ADME; settings: in vivo, po, dose 50-300 ppm
# Procedure, shortened: (§2)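 OVCAR3-bearing SCID-beige mice were fed drug-formulated chow. Whole blood was sampled at 6:30am and 4:30pm on days 2, 5 and 22 and quantified by LC-MS/MS. Blood levels were converted to free plasma levels using blood/plasma ratio 1.2 and CD-1 plasma fu 0.185. […] Time over EC90 was referenced to the tumour pCDK1(Thr14) EC90.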
# [19] = Unbound Cmax in SCID/Beige mouse xenografted with OVCAR-3 cells at 50 ppm incorporated with chow diet; assay type: ADME; settings: po; procedure, shortened: as §2
# OVCAR-3 [20] = assay: Antitumor activity against human OVCAR-3 cells xenografted in SCID/Beige mouse assessed as time over EC90 concentration at 15 ppm incorporated with chow diet; assay type: functional; procedure, shortened: as §2
# [21] = In vivo inhibition of PKMYT1 in SCID/Beige mouse xenografted with human OVCAR-3 cells assessed as inhibition of CDK1 phosphorylation measured upto 10 hrs post oral dose by ELISA method; assay type: functional
# Procedure, shortened: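 OVCAR3 tumours were collected 2, 6 and 10 h after oral BID dosing (n=4/group/time point). They were homogenised in Tris lysis buffer with protease and phosphatase inhibitors. pCDK1(Thr14) was measured by sandwich ELISA with an anti-CDK1 capture antibody, an anti-CDK1-pT14 detector and an anti-rabbit HRP secondary, read at 450 nm. Signal was expressed relative to vehicle, and the free-plasma EC50 was derived by non-linear dose-response fitting.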
# Chain of Cytochrome P450 2D6 (P10635 whole entry): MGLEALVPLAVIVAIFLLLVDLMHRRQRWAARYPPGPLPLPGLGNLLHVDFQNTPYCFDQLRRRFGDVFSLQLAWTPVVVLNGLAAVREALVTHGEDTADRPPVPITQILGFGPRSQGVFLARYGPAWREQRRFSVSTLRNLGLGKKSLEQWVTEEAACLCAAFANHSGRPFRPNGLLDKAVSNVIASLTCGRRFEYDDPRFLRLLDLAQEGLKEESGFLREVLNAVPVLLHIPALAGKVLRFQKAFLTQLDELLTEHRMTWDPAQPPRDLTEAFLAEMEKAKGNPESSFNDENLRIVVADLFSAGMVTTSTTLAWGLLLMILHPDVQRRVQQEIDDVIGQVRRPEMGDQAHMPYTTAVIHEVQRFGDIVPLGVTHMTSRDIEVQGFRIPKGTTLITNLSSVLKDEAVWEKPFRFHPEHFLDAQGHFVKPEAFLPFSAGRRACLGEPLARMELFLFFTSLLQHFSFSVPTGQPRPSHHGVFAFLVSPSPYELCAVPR
# Chain of Cytochrome P450 2C9 (P11712 whole entry): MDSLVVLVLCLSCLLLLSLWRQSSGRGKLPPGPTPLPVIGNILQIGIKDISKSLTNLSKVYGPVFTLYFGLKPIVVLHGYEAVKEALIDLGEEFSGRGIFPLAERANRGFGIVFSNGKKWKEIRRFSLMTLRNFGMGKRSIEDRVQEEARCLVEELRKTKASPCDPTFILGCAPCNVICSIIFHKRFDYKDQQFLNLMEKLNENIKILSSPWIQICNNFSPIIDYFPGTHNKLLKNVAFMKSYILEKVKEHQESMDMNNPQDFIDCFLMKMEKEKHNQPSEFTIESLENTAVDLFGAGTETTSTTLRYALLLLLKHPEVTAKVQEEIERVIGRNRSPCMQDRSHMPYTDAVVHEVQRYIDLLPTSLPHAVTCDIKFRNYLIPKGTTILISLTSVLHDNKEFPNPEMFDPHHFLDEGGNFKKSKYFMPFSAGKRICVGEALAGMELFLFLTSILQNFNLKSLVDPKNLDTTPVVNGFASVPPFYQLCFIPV
compound,measurement,setting,value
Cc1ccc(O)c(C)c1-n1c(N)c(C(N)=O)c2cc(Cl)cnc21,IC50,Cytochrome P450 2D6,> 30 µM
same,IC50,Cytochrome P450 2C9,26 µM
same,Papp,[1],18.3 10^-6 cm/s
same,IC50,Cytochrome P450 3A4 [2],> 30 µM
same,PPB,[3],88.1%
same,hepatocyte CLint,[4],4.5 µL/min/1e6 cells
same,F,[5],21%
same,PPB,[6],89.6%
same,F,[7],33%
same,F,[8],32%
same,Activity,Cytochrome P450 3A4 [9],26.7%
same,CL free,[10],215 mL/min/kg
same,F,[11],37%
Cc1ccc(O)cc1-n1c(N)c(C(N)=O)c2nc3ccccc3nc21,IC50,Wee1-like protein kinase,3.7 µM
same,IC50,Ephrin type-B receptor 3,0.007 µM
NC(=O)c1c(N)n(-c2cccc3[nH]ncc23)c2nc3ccccc3nc12,IC50,Wee1-like protein kinase,5.2 µM
Cc1ccc(O)cc1-n1c(N)c(C(N)=O)c2cc3ccccc3nc21,IC50,Ephrin type-B receptor 3,0.007 µM
Cc1ccc(Cl)c(C)c1-n1c(N)c(C(N)=O)c2nc3ccccc3nc21,IC50,[12],> 20 µM
Cc1ccccc1-n1c(N)c(C(N)=O)c2nc3ccccc3nc21,IC50,[12],> 20 µM
Cc1ccc(N)cc1-n1c(N)c(C(N)=O)c2nc3ccccc3nc21,IC50,[12],> 20 µM
NC(=O)c1c(N)n(-c2cccc3[nH]ccc23)c2nc3ccccc3nc12,IC50,[12],> 20 µM
NC(=O)c1c(N)n(-c2cccc3[nH]cnc23)c2nc3ccccc3nc12,IC50,[12],> 20 µM
Cc1c(O)ccc(Cl)c1-n1c(N)c(C(N)=O)c2nc3ccccc3nc21,IC50,Wee1-like protein kinase,0.23 µM
Cc1ccc2[nH]ncc2c1-n1c(N)c(C(N)=O)c2nc3ccccc3nc21,IC50,Wee1-like protein kinase,3.2 µM
Cc1ccc(O)c(C)c1-n1c(N)c(C(N)=O)c2nc3cc(Br)ccc3nc21,IC50,[12],< 0.003 µM
Cc1cc2c(C(N)=O)c(N)n(-c3c(C)ccc(O)c3C)c2nc1C [LUNRESERTIB],IC50,Cytochrome P450 2D6,> 30 µM
same,IC50,Cytochrome P450 2C9,> 30 µM
same,Papp,[1],15.2 10^-6 cm/s
same,CLH,[4],3.2 µL/min
same,F,[5],37%
same,F,[8],29%
same,Activity,Cytochrome P450 3A4 [9],12.5%
same,IC50,[13],> 100 µM
same,Activity,OVCAR-3 [14],Dde
same,Activity,[15],Non-Toxic
same,Activity,[16],Non-Toxic
same,Activity,[17],Non-Toxic
same,Stability,[18],Stable
same,fCmax,[19],15.5 nM
same,Time,OVCAR-3 [20],0 h
same,EC50,"[21]; Homo sapiens, OVCAR-3, 10 h",0.0002 µM
same,EC90,"[21]; route po, time <= 10 hrs",0.011 µM
same,F,[11]; Sprague-Dawley,48%
Cc1ccc(O)c(C)c1-n1c(N)c(C(N)=O)c2cc(Cl)c(C)nc21,PPB,[3],93.1%
same,CL free,[10],731 mL/min/kg
same,F,[11],24%
